According to ChEMBL document CHEMBL3576864, “Striatoids A-F, Cyathane Diterpenoids with Neurotrophic Activity from Cultures of the Fungus Cyathus striatus” (J Nat Prod, 2015):
Calls of active or inactive are those of the source. The rule behind the calls is not given here.

Columns and labels:
PC-12 [1] = experiment: Effect on neurite outgrowth in rat PC12 cells at 10 to 40 uM after 48 hrs by inverted microscopic analysis; format: functional, cell-based
Summary of the method: (§1)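 PC-12 cells grown in F-12 (Ham) with 10% heat-inactivated HS, 5% FBS, penicillin/streptomycin, 37 °C, 5% CO2. Seeded on poly-L-lysine wells (2 × 10^4 cells/mL), 24 h. Switched to low serum (1% HS, 0.5% FBS), then dosed 10–40 μM with NGF 20 ng/mL (vehicle 0.1% DMSO), triplicate wells, 48 h. Phase-contrast scoring: ≥100 cells in each of five random fields; neurite ≥ one cell body = positive, as % of cells.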

PC-12 [2] = experiment: Neurotrophic activity in rat PC12 cells assessed as enhancement of NGF-induced neurite outgrowth after 48 hrs by inverted microscopic analysis; format: functional, cell-based; summary of the method: as §1

Structure (SMILES)	Activity (PC-12 [1])	Activity (PC-12 [2])
CC(=O)O[C@@H]1[C@H]2CC[C@@H]3C4=C(C(C)C)C[C@H](O)[C@]4(C)CC[C@@]3(C)[C@H]3O[C@@H]4OC[C@@]1(O)[C@H](O)[C@]4(O)[C@H]23	inactive	Dose-dependent effect
CC(=O)O[C@@H]1C2=CC[C@@H]3C4=C(C(C)C)C[C@H](O)[C@]4(C)CC[C@@]3(C)[C@H]3O[C@@H]4OC[C@@]1(O)[C@H](O)[C@]4(O)[C@H]23	inactive	Dose-dependent effect
CC(C)C1=C2[C@H]3CC=C4[C@@H]5O[C@]6(O)[C@@]7(O)[C@@H](OC[C@]6(O)O5)O[C@@H]([C@@H]47)[C@]3(C)CC[C@@]2(C)[C@@H](O)C1	inactive	Dose-dependent effect
CO[C@H]1O[C@@]2(O)[C@H](O)CO[C@H]3O[C@H]4[C@@H]([C@@H]1CC[C@@H]1C5=C(C(C)C)C[C@H](O)[C@]5(C)CC[C@]14C)[C@]32O	inactive	Dose-dependent effect
CC(C)C1=C2[C@H]3CC=C4[C@@H](O)[C@@]5(O)CO[C@H]6O[C@@H]([C@@H]4[C@@]6(O)[C@H]5O)[C@]3(C)CC[C@@]2(C)[C@@H](O)C1	inactive	Dose-dependent effect
CC(C)C1=C2[C@H]3CC=C4[C@H]5O[C@H]6CO[C@H]7O[C@@H]([C@@H]4[C@@]7(O)[C@@]6(O)O5)[C@]3(C)CC[C@@]2(C)[C@@H](O)C1	inactive	Dose-dependent effect
